{"source": "the RNAGym collection of RNA variant scans (doi:10.1126/science.aae0568)", "parents": {"B1": {"name": "tRNA (parent)", "chain": "GUUCCGUUGGCGUAAUGGUAACGCGUCUCCCUCCUAAGGAGAAGACUGCGGGUUCGAGUCCCGUACGGAACG"}}, "note": "Fewer inactive variants are shown than the library holds."}
{"variants_of": "B1", "test": "yeast fitness relative to wild type (ratio to wild type); higher = fitter; tRNA-Arg(CCU), competitive growth, 37 C, YPD", "how_it_was_run": "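Start and end populations of a pooled competition were compared by 100-nucleotide paired-end sequencing of gene amplicons. The Saccharomyces cerevisiae strains carried tRNA-Arg(CCU) gene variants at the native genomic locus, synthesised with a 3% per-site mutation rate at 69 sites, and competed in YPD at 37°C for 24 hours in six parallel replicates. Darwinian fitness relative to wild type was based on the change in genotype frequencies. Genotypes required ≥ 100 starting reads, and estimates < 0.5 were set to 0.5.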"}
{"variant": "C30U C33A", "yeast fitness": 0.672}
{"variant": "C30A A42U C55G", "yeast fitness": "≤ 0.5"}
{"variant": "C30A U35C", "yeast fitness": 0.93}
{"variant": "C29U C30G U59A", "yeast fitness": 0.617}
{"variant": "C30G U47A G50C A65G G68C", "yeast fitness": "≤ 0.5"}
{"variant": "C29U C30U C49G", "yeast fitness": 0.731}
{"variant": "C31A A36G", "yeast fitness": 0.78}
{"variant": "C29U A45U U47C U54A", "yeast fitness": "≤ 0.5"}
{"variant": "C30G U47C G51A C66U", "yeast fitness": "≤ 0.5"}
{"variant": "C30U C62A", "yeast fitness": 0.798}
{"variant": "C30U C62G", "yeast fitness": 0.855}
{"variant": "C31A A43U U54A", "yeast fitness": "≤ 0.5"}
{"variant": "C30G U32C", "yeast fitness": 0.708}
{"variant": "C30G A69C A70G", "yeast fitness": "≤ 0.5"}
{"variant": "C29G G38C G44A", "yeast fitness": 0.668}
{"variant": "C30A A36U", "yeast fitness": 0.697}
{"variant": "C30A A36C", "yeast fitness": 0.579}
{"variant": "C30U C60A A70C", "yeast fitness": "≤ 0.5"}
{"variant": "C30A C33A A57U", "yeast fitness": "≤ 0.5"}
{"variant": "C29G U53C U54G", "yeast fitness": 0.509}
{"variant": "C30A C55U G68A", "yeast fitness": "≤ 0.5"}
{"variant": "C29U G67U", "yeast fitness": 0.91}
{"variant": "C31A A43G A45C", "yeast fitness": 0.541}
{"variant": "C30U A37C C60U", "yeast fitness": 0.548}
{"variant": "C30A C61U", "yeast fitness": 0.767}
{"variant": "C30A C49A", "yeast fitness": 0.699}
{"variant": "C31A A43U A57G", "yeast fitness": 0.559}
{"variant": "C29G C34U", "yeast fitness": 0.561}
{"variant": "C29G C34A", "yeast fitness": 0.585}
{"variant": "C30U U35C A37G C55A A65G", "yeast fitness": "≤ 0.5"}
{"variant": "C30A A40C", "yeast fitness": 0.712}
{"variant": "C30A A42C A69G", "yeast fitness": "≤ 0.5"}
{"variant": "C30U A57G", "yeast fitness": 0.709}
{"variant": "C29G C30G C49U", "yeast fitness": 0.66}
{"variant": "C31A A37U C49A C55U", "yeast fitness": "≤ 0.5"}
{"variant": "C30G G51C C61G", "yeast fitness": "≤ 0.5"}
{"variant": "C30U G41C A45U", "yeast fitness": "≤ 0.5"}
{"variant": "C30A A45U C55U", "yeast fitness": 0.589}
{"variant": "C29U C31U C33G U35C", "yeast fitness": 0.588}
{"variant": "C31G A45C A65U", "yeast fitness": "≤ 0.5"}
{"variant": "C29G C33G G41C G67C", "yeast fitness": "≤ 0.5"}
{"variant": "C30U C49U U54A", "yeast fitness": "≤ 0.5"}
{"variant": "C30G A37C C46G A69C", "yeast fitness": 0.571}
{"variant": "C29G C31G C49G C61G", "yeast fitness": "≤ 0.5"}
{"variant": "C30G G38C G52A C55U", "yeast fitness": "≤ 0.5"}
{"variant": "C29U A37C G41A A70C", "yeast fitness": "≤ 0.5"}
{"variant": "C30U G50A", "yeast fitness": 0.83}
{"variant": "C30A A37C C60A", "yeast fitness": "≤ 0.5"}
{"variant": "C29U C31A G38C C60A", "yeast fitness": "≤ 0.5"}
{"variant": "C30G C46A G56A", "yeast fitness": 0.557}
{"variant": "C29U A36U C49U", "yeast fitness": "≤ 0.5"}
{"variant": "C30G C60U A65G", "yeast fitness": "≤ 0.5"}
{"variant": "C30G A57G G68U", "yeast fitness": "≤ 0.5"}
{"variant": "C30U G39A A40C U53A", "yeast fitness": 0.565}
{"variant": "C30G C46A U47G C49A G52A G58C U64G A65G", "yeast fitness": 0.528}
{"variant": "C30U G39C G50A", "yeast fitness": "≤ 0.5"}
{"variant": "C30U A40C U59C A65G", "yeast fitness": "≤ 0.5"}
{"variant": "C30G G48A U53C", "yeast fitness": "≤ 0.5"}
{"variant": "C30U A40U A70C", "yeast fitness": 0.56}
{"variant": "C31A C62A C66G", "yeast fitness": "≤ 0.5"}
{"variant": "C30A C46U C55U", "yeast fitness": 0.573}
{"variant": "C30U A43C A70U", "yeast fitness": 0.556}
{"variant": "C29U C62U A70U", "yeast fitness": 0.532}
{"variant": "C29G G67A", "yeast fitness": 0.565}
{"variant": "C29U C31A", "yeast fitness": 0.609}
{"variant": "C30U U35A G51A", "yeast fitness": "≤ 0.5"}
{"variant": "C30A C66U", "yeast fitness": 0.847}
{"variant": "C29G G48C U59A", "yeast fitness": "≤ 0.5"}
{"variant": "C29G C34U C62U", "yeast fitness": "≤ 0.5"}
{"variant": "C30U C46G C49U", "yeast fitness": 0.641}
{"variant": "C31A C33G G51C C60G", "yeast fitness": "≤ 0.5"}
{"variant": "C30G G41A A65G", "yeast fitness": "≤ 0.5"}
{"variant": "C30U A45G C61A A65U", "yeast fitness": "≤ 0.5"}
{"variant": "C29G U54G U59A", "yeast fitness": "≤ 0.5"}
{"variant": "C29U A42G A43G", "yeast fitness": "≤ 0.5"}
{"variant": "C30G C33G C60G C62U", "yeast fitness": "≤ 0.5"}
{"variant": "C29U C55G A65U", "yeast fitness": "≤ 0.5"}
{"variant": "C29U U47G C49G A70G", "yeast fitness": "≤ 0.5"}
{"variant": "C30A A70C", "yeast fitness": 1.01}
{"variant": "C29G U54C", "yeast fitness": 0.664}
{"variant": "C30G A42U", "yeast fitness": 0.666}
{"variant": "C31G A36U", "yeast fitness": 0.615}
{"variant": "C30A A36U G38C G39A C66A", "yeast fitness": "≤ 0.5"}
{"variant": "C30A A42U C49U U59C A69C", "yeast fitness": 0.557}
{"variant": "C29U U32C C62U A70U", "yeast fitness": "≤ 0.5"}
{"variant": "C29G C33G U35G G44A G67A", "yeast fitness": "≤ 0.5"}
{"variant": "C30U G38C G63A A70G", "yeast fitness": "≤ 0.5"}
{"variant": "C29U C34U A57C U64C", "yeast fitness": 0.549}
{"variant": "C31A A42G C49G C62U", "yeast fitness": "≤ 0.5"}
{"variant": "C30A G38C", "yeast fitness": 0.851}
{"variant": "C31A C33A", "yeast fitness": 0.509}
{"variant": "C29G C33U A37G A40C", "yeast fitness": "≤ 0.5"}
{"variant": "C31A C55G", "yeast fitness": 0.529}
{"variant": "C30A C46G G52A G56A", "yeast fitness": 0.608}
{"variant": "C30U A57G A70U", "yeast fitness": 0.558}
{"variant": "C30G G41C G68A", "yeast fitness": "≤ 0.5"}
{"variant": "C29G C30U U47C", "yeast fitness": "≤ 0.5"}
{"variant": "C29G G63A", "yeast fitness": 0.646}
{"variant": "C30A C31U U59C", "yeast fitness": 0.983}
{"variant": "C30G C34A C49G G50A U64A", "yeast fitness": 0.56}
{"variant": "C29U A43G", "yeast fitness": 0.883}
{"variant": "C30A C60A", "yeast fitness": 0.619}
{"variant": "C29G C33U C66U", "yeast fitness": "≤ 0.5"}
{"variant": "C29U C46G G51A G52A", "yeast fitness": "≤ 0.5"}
{"variant": "C30G C33G A36C A37U A43U", "yeast fitness": "≤ 0.5"}
{"variant": "C30A G50C", "yeast fitness": 0.594}
{"variant": "C30A G50U", "yeast fitness": 0.816}
{"variant": "C30U G58C G63C", "yeast fitness": 0.57}
{"variant": "C29G C46A A57G U59C", "yeast fitness": "≤ 0.5"}
{"variant": "C30G G44C G51C A69U", "yeast fitness": "≤ 0.5"}
{"variant": "C29U G68C", "yeast fitness": 0.898}
{"variant": "C30G G52C A65C", "yeast fitness": "≤ 0.5"}
{"variant": "C30G A42U A45G A69U", "yeast fitness": "≤ 0.5"}
{"variant": "C29G U47C", "yeast fitness": 0.75}
{"variant": "C29G C46A", "yeast fitness": 0.661}
{"variant": "C29G C61A", "yeast fitness": "≤ 0.5"}
{"variant": "C30A U54C G63A", "yeast fitness": 0.601}
{"variant": "C29G G44C C49G A57C", "yeast fitness": 0.598}
{"variant": "C31G A36U A65U", "yeast fitness": 0.517}
{"variant": "C29G U35C C55G A57G", "yeast fitness": "≤ 0.5"}
{"variant": "C31A G56A G67A A69U", "yeast fitness": "≤ 0.5"}
{"variant": "C29G G38A", "yeast fitness": 0.614}
{"variant": "C31G A40G C46A", "yeast fitness": 0.618}
{"variant": "C30U C46U G52C", "yeast fitness": "≤ 0.5"}
{"variant": "C29U U53A C61U U64C", "yeast fitness": "≤ 0.5"}
{"variant": "C29U U59G", "yeast fitness": 0.83}
{"variant": "C30U G38C C62G", "yeast fitness": "≤ 0.5"}
{"variant": "C30U A36U C62G G63A", "yeast fitness": 0.542}
{"variant": "C31A A43U C61A", "yeast fitness": "≤ 0.5"}
{"variant": "C31G A37C G52C C61A C66U", "yeast fitness": 0.527}
{"variant": "C31A U53G A57G", "yeast fitness": "≤ 0.5"}
{"variant": "C29G C49A G67C", "yeast fitness": "≤ 0.5"}
{"variant": "C31A G44C C60G", "yeast fitness": "≤ 0.5"}
{"variant": "C29U C49U C55A", "yeast fitness": "≤ 0.5"}
{"variant": "C29U A42U A43U U54C C55G", "yeast fitness": "≤ 0.5"}
{"variant": "C29G G38A U53A U64A", "yeast fitness": "≤ 0.5"}
{"variant": "C29G U32C G51A", "yeast fitness": 0.723}
{"variant": "C29U C49A", "yeast fitness": 0.592}
{"variant": "C31G A36U G39A", "yeast fitness": "≤ 0.5"}
{"variant": "C31A C55A C61A G63A", "yeast fitness": 0.655}
{"variant": "C30G C34G U35A G68A", "yeast fitness": "≤ 0.5"}
{"variant": "C30A C31A G38A C49U G52A", "yeast fitness": "≤ 0.5"}
{"variant": "C31A G52C U64C", "yeast fitness": "≤ 0.5"}
{"variant": "C29U G50C A70G", "yeast fitness": "≤ 0.5"}
{"variant": "C29G C55G A57G A69G", "yeast fitness": 0.606}
{"variant": "C29U U35A A70C", "yeast fitness": "≤ 0.5"}
{"variant": "C30G A42C C55U", "yeast fitness": "≤ 0.5"}
{"variant": "C29G C31G C49A", "yeast fitness": "≤ 0.5"}
{"variant": "C31A C34U U54C A69C", "yeast fitness": "≤ 0.5"}
{"variant": "C30A A42C", "yeast fitness": 0.789}
{"variant": "C30A A42U", "yeast fitness": 0.753}
{"variant": "C30A A36U G39A A45G G63U", "yeast fitness": "≤ 0.5"}
{"variant": "C30A C55G C66U", "yeast fitness": "≤ 0.5"}
{"variant": "C31A G38A A65G", "yeast fitness": 0.591}
{"variant": "C29G C33A C34G", "yeast fitness": "≤ 0.5"}
{"variant": "C30U G39A A40G U53C G67A", "yeast fitness": "≤ 0.5"}
{"variant": "C29G C30G G63A", "yeast fitness": 0.607}
{"variant": "C31A U54C", "yeast fitness": 0.562}
{"variant": "C29U G44C U54A", "yeast fitness": 0.55}
{"variant": "C31A A42G", "yeast fitness": 0.766}
{"variant": "C30U A45C A65U", "yeast fitness": "≤ 0.5"}
{"variant": "C30G A43C", "yeast fitness": 0.549}
{"variant": "C30G A43U", "yeast fitness": 0.635}
{"variant": "C30U U32A", "yeast fitness": 0.883}
{"variant": "C30G C33G C34U A42U A57G A65C", "yeast fitness": "≤ 0.5"}
{"variant": "C30G A70U", "yeast fitness": 0.58}
{"variant": "C30G C46U A65C", "yeast fitness": "≤ 0.5"}
